Measured values from different studies.
Compare with care: the assays were run in different laboratories. ≈ marks a conversion by molar mass, not a printed value.

The IC50 of `COc1cc2c(cc1O)CCN[C@]21CS[C@@H]2c3c(OC(C)=O)c(C)c4c(c3[C@H](COC1=O)N1[C@@H]2[C@H]2c3c(cc(C)c(OC)c3O)C[C@@H]([C@@H]1C#N)N2C)OCO4` is reported as 253 nM (Human coronavirus 229E; viral replication; Calu-3).
With `O=C(CCCCC1CCCCC1)NP(=O)(O)O` the MIC was greater than 200 µg/mL (Enterococcus faecalis; microbial growth; ATCC33186).
The inhibition of `CCOC(=O)C1=C[C@@H](OC(CC)CC)[C@H](NC(C)=O)[C@@H](N)C1` is reported as 72.8% (Human coronavirus 229E; cytopathic effect; A549; 50 µM).
The IC50 of `CCC(CC)COC(=O)[C@H](C)N[P@](=O)(OC[C@H]1O[C@@](C#N)(c2ccc3c(N)ncnn23)[C@H](O)[C@@H]1O)Oc1ccccc1` is reported as 110 nM (Human coronavirus 229E; viral replication; Calu-3).
The viability of `COc1ccccc1NC(=O)/C=C/c1ccc2c(c1)C=CC(C)(C)O2` is reported as 83% (rat Primary cortical neuron; cell growth or viability, MTT; 1 µM, 12 h).
`O=C(Cc1ccc2ccccc2c1)N[C@@H](Cc1ccccc1)C(=O)N[C@H](Cc1ccccc1)C(=O)N[C@@H](Cc1ccc(OP(=O)(O)O)cc1)C(=O)O` has an IC50 of greater than 500000 nM (HeLa; cell growth or viability, MTT; 48 h).
The IC50 of `CC(C)C[C@H](NC(=O)[C@@H](NC(=O)N[C@@H](Cc1ccccc1)C(=O)O)[C@@H]1CCN=C(N)N1)C(=O)N[C@H](C=O)Cc1ccccc1` is reported as 23700 nM (Human coronavirus 229E; viral replication; Huh7.5).
With `O=c1cc(OCCCOc2ccnc(SCc3ccc(F)cc3)n2)c2cc(F)ccc2o1` the inhibition was 34.9% (Human coronavirus 229E; cytopathic effect; A549; 6.25 µM).
With `Nc1ncnc2c([C@@H]3N[C@H](CO)[C@@H](O)[C@H]3O)c[nH]c12` the inhibition was 0% (Japanese encephalitis virus; viral replication, inhibitor; Vero 76; 0.1 µM).
`CCCCCCCC(=O)NP(=O)(O)O` gave an MIC of greater than 200 µg/mL (Enterococcus faecalis; microbial growth; ATCC33186).
`NC(=O)c1ncn([C@@H]2O[C@H](CO)[C@@H](O)[C@H]2O)n1` has an IC50 of 25100 nM (Human coronavirus 229E; viral replication; Huh7.5).
With `O=C(CCCCC1CCCCC1)CP(=O)(O)O` the MIC was greater than 200 µg/mL (Enterococcus faecalis; microbial growth; ATCC33186).
`Cc1cccc(CSc2nccc(OCCOc3cc(=O)oc4ccccc34)n2)c1` has an inhibition of 58.1% (Human coronavirus 229E; cytopathic effect; A549; 25 µM).
For `CC[C@H](C)C[C@H](C)CCCCCCCCC(=O)N[C@H]1C[C@@H](O)[C@@H](NCCN)NC(=O)[C@@H]2[C@@H](O)CCN2C(=O)[C@H]([C@H](O)CCN)NC(=O)[C@H]([C@H](O)[C@@H](O)c2ccc(O)cc2)NC(=O)[C@@H]2C[C@@H](O)CN2C(=O)[C@H]([C@@H](C)O)NC1=O`, the MIC50 was 0.016 µg/mL (≈ 0.0146 µM) (Aspergillus fumigatus; microbial growth, broth dilution; MF5668).
The viability of `CC1(C)C=Cc2cc(C(CC(=O)Nc3ccccc3)Nc3ccccc3)ccc2O1` (stereo not shown) is reported as greater than 80% (rat Primary cortical neuron; cell growth or viability, MTT; 1 µM, 12 h).
For `CCCCCCCC/C=C\CCCCCCCCNC(=O)CP(=O)(O)O`, the MIC was 50 µg/mL (≈ 128 µM) (Enterococcus faecalis; microbial growth; ATCC33186).
`COc1c(C)c2c(c(O)c1C/C=C(\C)CCC(=O)O)C(=O)OC2` has an IC50 of 2110 nM (Human coronavirus 229E; viral replication; Calu-3).
`O=C(CCCCCCCCCCOc1ccccc1)CP(=O)(O)O` gave an MIC of 50 µg/mL (≈ 140 µM) (Enterococcus faecalis; microbial growth; ATCC33186).
`CC1(C)C=Cc2cc(/C=C/C(=O)Nc3ccccc3)ccc2O1` gave a viability of 73% (rat Primary cortical neuron; cell growth or viability, MTT; 1 µM, 12 h).
